Among all 290,000 compounds or so, about 1,300 (0.45%) were called active. The entries come from a sample that favours actives as a whole. Values without a mark were called inactive.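 Rule for the calls: active = inhibition above the mean plus 3 SD of all compounds in the same screening run (cut at about 4.5% in these data); inactive = the rest.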

The values below come from PubChem BioAssay AID1556 (The Scripps Research Institute Molecular Screening Center, 2009).

This test concerns metallo-beta-lactamase IMP-1 (Pseudomonas aeruginosa). Description: IMP-1 metallo-beta-lactamase inhibitors, primary screen, biochemical, epi-absorbance readout, Pseudomonas aeruginosa enzyme (AID 1556).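 Note: 0% = IMP-1 with DMSO and 100% = DMSO wells lacking enzyme.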 The conditions noted are these: purified IMP-1, nitrocefin hydrolysis, epi-absorbance fluorescence; at 5.6 µM; active compounds read high. In outline: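 System: purified IMP-1; amount: IMP-1 0.2 nM before substrate addition; compound: single dose, 5.6 µM; times: 25 °C, 15 min preincubation, 25 min reaction; signal: Epi-absorbance via hydrolysed-nitrocefin quenching of white-plate fluorescence, 480/530 nm, EDTA stop; benchmarks: DMSO with and without IMP-1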
Regarding `CCN1C(=O)C(=Cc2c(C)n(CC(=O)NCC3CCCO3)c3ccccc23)C(=O)N(CC)C1=S` (stereo not given), the inhibition was 20% (active).
As for `CCCCn1c(=O)c(C(=O)Nc2ccccc2Cl)c(O)c2ccccc21`, the figure is -1.42%; as for `Clc1ccc2nc3c(c(-c4ccccc4)c2c1)CNCC3`, -2.18%.
As to `C[N+]12CN3CN(CN(C3)C1)C2`, the inhibition was 5.56% (active).
Turning to `COc1cc2nc(N3CCN(C(=O)[C@@H]4CCCO4)CC3)nc(N)c2cc1OC`, the inhibition was -4.21%.
Turning to `Cc1cccc(OP(=O)(Oc2cccc(C)c2)OC(c2ccccc2)C(F)(F)F)c1` (stereo not given), the inhibition was -4.97%.
With `CC1(C)C(c2ccccc2)=NC(c2cccnc2)=[N+]1[O-]`, the inhibition is -4.75%.
The same measure for `O=C(O)c1ccccc1NC(=O)C1C2CCC(O2)C1C(=O)O` (stereo not given): -2.48%.
For the compound `CCOC(=O)C1SC2(C(F)(F)C(F)F)CC1(O)c1c(c(OC)c3occc3c1OC)O2` (stereo not given), the inhibition is -3.5%.
In the case of `Cc1ccc(C)c(NC2=NCCCS2)c1`, the inhibition is -1.87%.

A word on the inhibition: it is the change of the read-out against control, counted positive when it falls.
